27 molecules from ChEMBL document CHEMBL1122216, “2-(Aminomethyl)phenols, a new class of saluretic agents. 6. Effects of N,O-spiroannulation and subsequent quaternization” (1983) can be followed below.

Each structure is given as a SMILES string.

Experiment [1] concerns Rattus norvegicus. In words: Antihypertensive activity after po administration of 40 mg/kg dose in spontaneously hypertensive(SH) rats; score is for average value of four animals. It counts as functional. The procedure, abridged:
(§1)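 Spontaneously hypertensive rats were scored by the maximum fall in blood pressure: 0, <20 mm; 1, <30 mm; 2, <40 mm; 3, >40 mm Hg.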

Experiment [2] concerns Rattus norvegicus. Kind of experiment: Antihypertensive activity after administration of 20 mg/kg dose in spontaneously hypertensive(SH) rats; score is for average value of four animals. It counts as functional. The method, boiled down: as §1
Experiment [3] has as its system Rattus norvegicus. In words: Saluretic property after administration in rats. The class given is functional. The procedure, abridged: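 Rats were housed three per cage, with three cages per dose. Sodium excreted over the first 5 h was scored from the geometric mean: 0, <2 mequiv; ±, >2; 1, <8; 2, <15; 3, <25; 4, <35; 5, <45; 6, <55 mequiv.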
Experiment [4] deals with Canis familiaris. In words: Saluretic property in an anesthetized dog after 5 mg/kg administration. It counts as functional, Canis lupus familiaris.
For experiment [5], the system named is Rattus norvegicus. Kind of experiment: Antihypertensive activity after intraperitoneal administration of 20 mg/kg dose in spontaneously hypertensive(SH) rats; score is for average value of two animals. It counts as functional. The procedure, abridged: as §1
In experiment [6] the test system is Rattus norvegicus. Kind of experiment: Antihypertensive activity after oral administration of 5 mg/kg dose in spontaneously hypertensive(SH) rats. It counts as functional. The method, boiled down: as §1
For experiment [7], the system named is Rattus norvegicus. In words: Antihypertensive activity after oral administration of 20 mg/kg dose in spontaneously hypertensive(SH) rats. It counts as functional. The method, boiled down:
as §1

In experiment [8] the test system is Canis familiaris. Kind of experiment: Saluretic property in a anesthetized dog after 5 mg/kg oral administration. It counts as functional, Canis lupus familiaris.
Experiment [9] has as its system Rattus norvegicus. In words: Antihypertensive activity after intraperitoneal administration of 20 mg/kg dose in spontaneously hypertensive(SH) rats. The class given is functional. The method, boiled down:
as §1

The subject of experiment [10] is Rattus norvegicus. Kind of experiment: Antihypertensive activity after po administration of 5 mg/kg dose in spontaneously hypertensive(SH) rats; score is for average value of two animals. It counts as functional. The procedure, abridged: as §1
Experiment [11] relates to Canis familiaris. Kind of experiment: Saluretic property in an average of two anesthetized dog after 5 mg/kg po administration. The class given is functional, Canis lupus familiaris.
Experiment [12] has as its system Rattus norvegicus. In words: Antihypertensive activity after administration of 5 mg/kg dose in spontaneously hypertensive(SH) rats; score is for average value of four animals. It counts as functional. The procedure, abridged: as §1
Experiment [13] has as its system Rattus norvegicus. In words: Antihypertensive activity after po administration of 20 mg/kg dose in spontaneously hypertensive(SH) rats; score is for average value of six animals. The class given is functional. The method, boiled down:
as §1

Experiment [14] concerns Rattus norvegicus. Kind of experiment: Antihypertensive activity after administration of 20 mg/kg dose in spontaneously hypertensive(SH) rats; score is for average value of two animals. It counts as functional. The procedure, abridged:
as §1

The test system of experiment [15] is Rattus norvegicus. In words: Antihypertensive activity after po administration of 5 mg/kg dose in spontaneously hypertensive(SH) rats; Score is for average value of two animals. It counts as functional. The method, boiled down: as §1
Experiment [16] relates to Rattus norvegicus. In words: Antihypertensive activity after po administration of 20 mg/kg dose in spontaneously hypertensive(SH) rats; Score is for average value of two animals. It counts as functional. The method, boiled down:
as §1

The subject of experiment [17] is Rattus norvegicus. Kind of experiment: Antihypertensive activity after po administration of 0.08 mg/kg dose in spontaneously hypertensive(SH) rats; score is for average value of four animals. The class given is functional. The procedure, abridged: as §1
For experiment [18], the system named is Rattus norvegicus. In words: Antihypertensive activity after po administration of 0.31 mg/kg dose in spontaneously hypertensive(SH) rats; score is for average value of four animals. It counts as functional. The method, boiled down:
as §1

Experiment [19] deals with Canis familiaris. In words: Saluretic property in an anesthetized dog after 5 mg/kg po administration; score is for average of two animals. The class given is functional, Canis lupus familiaris.
The subject of experiment [20] is Rattus norvegicus. In words: Antihypertensive activity after oral administration of 0.31 mg/kg dose in spontaneously hypertensive(SH) rats. It counts as functional. The method, boiled down:
as §1

In experiment [21] the test system is Rattus norvegicus. Kind of experiment: Antihypertensive activity after po administration of 40 mg/kg dose in spontaneously hypertensive(SH) rats; score is for average value of two animals. The class given is functional. The method, boiled down: as §1
The subject of experiment [22] is Rattus norvegicus. Kind of experiment: Antihypertensive activity after po administration of 5 mg/kg dose in spontaneously hypertensive(SH) rats; Score is for average value of six animals. The class given is functional. The procedure, abridged: as §1
The subject of experiment [23] is Rattus norvegicus. Kind of experiment: Antihypertensive activity after po administration of 0.08 mg/kg dose in spontaneously hypertensive(SH) rats; Score is for average value of six animals. The class given is functional. The method, boiled down:
as §1

In experiment [24] the test system is Rattus norvegicus. Kind of experiment: Antihypertensive activity after po administration of 0.31 mg/kg dose in spontaneously hypertensive(SH) rats; Score is for average value of six animals. The class given is functional. The procedure, abridged:
as §1

In experiment [25] the test system is Rattus norvegicus. Kind of experiment: Antihypertensive activity after po administration of 1.25 mg/kg dose in spontaneously hypertensive(SH) rats; Score is for average value of six animals. The class given is functional. The method, boiled down: as §1

For the molecule `CC(C)(C)c1cc(I)c2c(c1)CNC1(CCCCC1)O2`, the Antihypertensive score with Rattus norvegicus [1] is reported as 1; in the experiment with Rattus norvegicus [2], 0. Also, the Saluretic score with Rattus norvegicus [3] and with Canis familiaris [4] was 5 in each case.

`CC(C)(C)c1cc(Cl)c2c(c1)CNC1(CCCCC1)O2`: the Antihypertensive score with Rattus norvegicus [5] was found to be 0. For the same molecule, the results for the Saluretic score with Rattus norvegicus [3] and in the experiment on Canis familiaris [4] were 3 and 5, respectively.

With `CN1CCC2(CC1)NCc1cc(C(C)(C)C)cc(Cl)c1O2`, the Antihypertensive score in the experiment with Rattus norvegicus [2] is on record as 0. The Saluretic score was determined as 3 in the experiment on Rattus norvegicus [3] and 5 in the experiment with Canis familiaris [4].

On to `CC(C)(C)c1cc(I)c2c(c1)CNC1(CCC3(CC1)NCc1cc(C(C)(C)C)cc(I)c1O3)O2` (stereo unspecified), for which the Antihypertensive score in the experiment with Rattus norvegicus [6] is 0; in the experiment with Rattus norvegicus [7], 2. Moreover, the Saluretic score in the experiment on Rattus norvegicus [3] was determined as 2.

Take `CC(C)(C)c1cc(I)c2c(c1)C[N+](C)(C)C1(CCC(C(C)(C)C)CC1)O2.[I-]` (stereo unspecified): the Saluretic score in the experiment with Canis familiaris [8] and in the experiment on Rattus norvegicus [3] was 0 throughout. Moreover, the Antihypertensive score turned out to be 2 in the experiment with Rattus norvegicus [9] and 0 with Rattus norvegicus [7].

Regarding `CC(C)(C)c1cc(I)c2c(c1)C[N+](C)(C)CO2.[I-]`, the Antihypertensive score in the experiment on Rattus norvegicus [10] is 0; in the experiment with Rattus norvegicus [5], 2. In the experiment with Rattus norvegicus [3], this molecule returned a Saluretic score of 0.

Regarding `CC(C)(C)c1cc(I)c2c(c1)CNC1(CCCCCCCCCCC1)O2`, the Saluretic score in the experiment with Canis familiaris [11] was determined as 2; in the experiment on Rattus norvegicus [3] it was 4. Besides, the Antihypertensive score in the experiment with Rattus norvegicus [12] came out at 0; in the experiment on Rattus norvegicus [2] it was 1.

For the molecule `CC(C)(C)c1cc(I)c2c(c1)CNC1(CCN(CCc3ccccc3)CC1)O2`, the Antihypertensive score came to 0 in the experiment with Rattus norvegicus [12] and 1 with Rattus norvegicus [13]. For the same molecule, the Saluretic score with Rattus norvegicus [3] came out at 4; with Canis familiaris [4], 5.

Regarding `CC(C)(C)c1cc(I)c2c(c1)CNC1(O2)C2CC3C(C2)C31` (stereo unspecified), the Antihypertensive score in the experiment with Rattus norvegicus [12] was 1; in the experiment with Rattus norvegicus [13] it was 2. Further, the Saluretic score with Rattus norvegicus [3] and in the experiment with Canis familiaris [4] was 5 each time.

In the case of `CC(C)(C)c1cc(I)c2c(c1)C[N+](C)(C)C1(CCNCC1)O2.[Cl-]`, the Antihypertensive score in the experiment with Rattus norvegicus [5] and in the experiment with Rattus norvegicus [14] was 0 throughout. Further, the Saluretic score in the experiment with Rattus norvegicus [3] and in the experiment on Canis familiaris [4] was 0 throughout.

For the molecule `CC1(C)CC(C)(C)CC2(C1)NCc1cc(C(C)(C)C)cc(I)c1O2`, the values for the Antihypertensive score in the experiment on Rattus norvegicus [10] and in the experiment with Rattus norvegicus [2] were 0 and 1, respectively. The same molecule showed a Saluretic score with Rattus norvegicus [3] of 4.

As to `CC(=O)N1CCC2(CC1)Oc1c(I)cc(C(C)(C)C)cc1C[N+]2(C)C.[I-]`, the Antihypertensive score in the experiment on Rattus norvegicus [15] turned out to be 0; in the experiment on Rattus norvegicus [16], 2. The Saluretic score with Rattus norvegicus [3] and in the experiment on Canis familiaris [4] was 0 in each case.

Consider `CC(C)(C)c1cc(I)c2c(c1)C[N+](C)(C)C1(CCCCC1)O2.[I-]`, for which the figures for the Antihypertensive score with Rattus norvegicus [12], in the experiment on Rattus norvegicus [17] and in the experiment with Rattus norvegicus [18] were 2, 0 and 2, respectively. Also, the Saluretic score with Rattus norvegicus [3] and with Canis familiaris [4] was 0 throughout.

`CC(C)(C)c1cc(I)c2c(c1)CN(CN1COc3c(I)cc(C(C)(C)C)cc3C1)CO2` gave an Antihypertensive score with Rattus norvegicus [9] of 0.

With `CC(C)(C)c1cc(I)c2c(c1)C[N+](C)(C)C1(CCCC1)O2.[I-]`, the Antihypertensive score in the experiment on Rattus norvegicus [5] came out at 3; with Rattus norvegicus [14], 0.

Consider `CC1CCC2(CC1)Oc1c(I)cc(C(C)(C)C)cc1C[N+]2(C)C.[I-]` (stereo unspecified), for which the Antihypertensive score in the experiment on Rattus norvegicus [14] is 0.

Take `CC(C)(C)c1cc(I)c2c(c1)CNC1(CCSCC1)O2`: the Saluretic score with Canis familiaris [19] stood at 2; in the experiment on Rattus norvegicus [3], 4. The Antihypertensive score is reported as 0 with Rattus norvegicus [10] and 2 with Rattus norvegicus [14].

`CC(C)(C)c1cc(I)c2c(c1)C[N+](C)(C)C(C)(C)O2.[I-]` gave an Antihypertensive score in the experiment with Rattus norvegicus [5] of 0.

`CC(C)(C)c1cc(I)c2c(c1)CNC1(CCC(C(=O)O)CC1)O2` (stereo unspecified): the Antihypertensive score in the experiment on Rattus norvegicus [12] and with Rattus norvegicus [14] was 2 in each case. The Saluretic score with Rattus norvegicus [3] is 4; in the experiment on Canis familiaris [4], 5.

As for `CC(C)(C)c1cc(Cl)c2c(c1)C[N+](C)(C)C1(CCCCC1)O2.[I-]`, the Antihypertensive score with Rattus norvegicus [5] was 0.5; in the experiment on Rattus norvegicus [14], 0. The Saluretic score in the experiment on Rattus norvegicus [3] stood at 0.

Consider `CN1CCC2(CC1)NCc1cc(C(C)(C)C)cc(I)c1O2`, for which the Antihypertensive score turned out to be 2 with Rattus norvegicus [5] and 1 with Rattus norvegicus [2]. Further, the Saluretic score is given as 4 in the experiment with Rattus norvegicus [3] and 5 with Canis familiaris [4].

Turning to `CC(C)(C)c1cc(I)c2c(c1)CNC1(O2)C2CC3CC(C2)CC1C3` (stereo unspecified), the values for the Antihypertensive score in the experiment with Rattus norvegicus [12] and with Rattus norvegicus [14] were 0 and 2, respectively. Further, the Saluretic score was found to be 3 in the experiment on Rattus norvegicus [3] and 0 in the experiment with Canis familiaris [4].

Take `CC(=O)N1CCC2(CC1)NCc1cc(C(C)(C)C)cc(I)c1O2`: the Antihypertensive score in the experiment on Rattus norvegicus [5] was 0. The Saluretic score with Canis familiaris [4] was 4.

Turning to `CC(=O)Oc1cc(C(C)(C)C)cc2c1OC1(CCCCC1)[N+](C)(C)C2.[I-]`, the Saluretic score with Canis familiaris [8] and with Rattus norvegicus [3] was 0 in each case. For the same molecule, the Antihypertensive score is reported as 1 in the experiment with Rattus norvegicus [20] and 2 with Rattus norvegicus [6].

As to `CC(C)(C)c1cc(Cl)c(O)c(CN)c1.Cl`, the Antihypertensive score is reported as 2 with Rattus norvegicus [21] and 0 with Rattus norvegicus [14]. In addition, the Saluretic score in the experiment with Rattus norvegicus [3] is on record as 6; in the experiment on Canis familiaris [4], 4.

With `CC(C)(C)c1cc(I)c(O)c(CN)c1.Cl`, the Antihypertensive score in the experiment on Rattus norvegicus [22] is 3; in the experiment on Rattus norvegicus [23], 0; in the experiment on Rattus norvegicus [24], 1; in the experiment on Rattus norvegicus [25], 2. Moreover, the Saluretic score in the experiment with Rattus norvegicus [3] and in the experiment with Canis familiaris [4] was 6 throughout.

As to `CC(C)(C)c1cc(I)c2c(c1)CNC1(CCC(C(C)(C)C)CC1)O2` (stereo unspecified), the Saluretic score in the experiment on Canis familiaris [8] came to 5; in the experiment with Rattus norvegicus [3], 4. This molecule also had an Antihypertensive score in the experiment with Rattus norvegicus [9] of 0.
